target: T1, Sphingosine 1-phosphate receptor 1 (Homo sapiens, UniProt P21453); test: Agonist activity at human S1P1 receptor assessed as cAMP accumulation by HTRF assay; assay type: functional
How it was run: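 S1P1 engagement measured as cyclase activity in a homogeneous time-resolved fluorescence (HTRF) assay.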

T1 sequence (P21453 whole entry): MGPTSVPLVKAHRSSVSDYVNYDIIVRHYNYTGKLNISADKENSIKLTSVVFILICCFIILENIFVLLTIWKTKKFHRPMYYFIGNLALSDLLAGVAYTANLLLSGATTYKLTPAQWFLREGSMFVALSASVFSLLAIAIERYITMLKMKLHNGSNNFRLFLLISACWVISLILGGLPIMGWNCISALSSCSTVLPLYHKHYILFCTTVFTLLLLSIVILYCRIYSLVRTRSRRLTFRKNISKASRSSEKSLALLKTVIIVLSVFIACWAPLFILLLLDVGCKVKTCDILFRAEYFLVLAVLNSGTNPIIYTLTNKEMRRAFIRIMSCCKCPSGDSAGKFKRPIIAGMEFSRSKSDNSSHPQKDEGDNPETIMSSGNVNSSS

| Compound | EC50 |
| --- | --- |
| CC(C)Oc1ccc(COc2ccc3c(c2)cc2n3CCC2CC(=O)O)cc1C(F)(F)F (single isomer, unassigned; enantiomer 1) [listing 1 of 2 here] | 0.067 nM |

target: T1, Sphingosine 1-phosphate receptor 1; test: Agonist activity at human S1P1 receptor assessed as cAMP accumulation by HTRF assay relative to S1P; assay type: functional

| Compound | Emax |
| --- | --- |
| CC(C)Oc1ccc(COc2ccc3c(c2)cc2n3CCC2CC(=O)O)cc1C(F)(F)F (single isomer, unassigned; enantiomer 1) [listing 2 of 2 here] | 107% |
| CC(C)Oc1ccc(COc2ccc3c(c2)cc2n3CCC2CC(=O)O)cc1C(F)(F)F (single isomer, unassigned; enantiomer 2) | 116% |
| CC(C)Oc1ccc(COc2ccc3c(c2)cc2n3CCC2CC(=O)O)cc1C#N (stereo in doubt; 19a) | 98% |

target: T1, Sphingosine 1-phosphate receptor 1; test: Agonist activity at human S1P1 receptor by beta-arrestin recruitment assay

| Compound | EC50 |
| --- | --- |
| CC(C)Oc1ccc(COc2ccc3c(c2)cc2n3CCC2CC(=O)O)cc1C(F)(F)F (single isomer, unassigned; enantiomer 1) [listing 1 of 2 here] | 0.0086 µM |

target: T1, Sphingosine 1-phosphate receptor 1; test: Agonist activity at human S1P1 receptor by beta-arrestin recruitment assay relative to S1P

| Compound | Emax |
| --- | --- |
| CC(C)Oc1ccc(COc2ccc3c(c2)cc2n3CCC2CC(=O)O)cc1C(F)(F)F (single isomer, unassigned; enantiomer 1) [listing 2 of 2 here] | 108% |
| CC(C)Oc1ccc(COc2ccc3c(c2)cc2n3CCC2CC(=O)O)cc1C(F)(F)F (single isomer, unassigned; enantiomer 2) | 104% |
| CC(C)Oc1ccc(COc2ccc3c(c2)cc2n3CCC2CC(=O)O)cc1C#N (stereo in doubt; 19a) | 128% |

target: Sphingosine 1-phosphate receptor 2 (Homo sapiens, UniProt O95136); test: Agonist activity at human S1P2 receptor by beta-arrestin recruitment assay
Sequence (O95136 whole entry): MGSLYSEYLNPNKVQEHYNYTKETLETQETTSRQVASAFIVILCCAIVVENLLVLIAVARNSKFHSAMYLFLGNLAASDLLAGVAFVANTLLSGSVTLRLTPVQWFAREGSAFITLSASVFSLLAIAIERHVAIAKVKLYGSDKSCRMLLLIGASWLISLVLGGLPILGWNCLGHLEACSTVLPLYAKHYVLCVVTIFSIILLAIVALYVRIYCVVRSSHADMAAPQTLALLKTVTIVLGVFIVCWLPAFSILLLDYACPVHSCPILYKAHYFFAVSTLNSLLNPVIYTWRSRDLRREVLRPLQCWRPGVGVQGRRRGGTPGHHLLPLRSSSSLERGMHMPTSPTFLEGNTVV

| Compound | EC50 |
| --- | --- |
| CC(C)Oc1ccc(COc2ccc3c(c2)cc2n3CCC2CC(=O)O)cc1C(F)(F)F (single isomer, unassigned; enantiomer 1) [listing 1 of 2 here] | > 10 µM |

target: Sphingosine 1-phosphate receptor 3 (Homo sapiens, UniProt Q99500); test: Agonist activity at human S1P3 receptor by beta-arrestin recruitment assay
Sequence (Q99500 whole entry): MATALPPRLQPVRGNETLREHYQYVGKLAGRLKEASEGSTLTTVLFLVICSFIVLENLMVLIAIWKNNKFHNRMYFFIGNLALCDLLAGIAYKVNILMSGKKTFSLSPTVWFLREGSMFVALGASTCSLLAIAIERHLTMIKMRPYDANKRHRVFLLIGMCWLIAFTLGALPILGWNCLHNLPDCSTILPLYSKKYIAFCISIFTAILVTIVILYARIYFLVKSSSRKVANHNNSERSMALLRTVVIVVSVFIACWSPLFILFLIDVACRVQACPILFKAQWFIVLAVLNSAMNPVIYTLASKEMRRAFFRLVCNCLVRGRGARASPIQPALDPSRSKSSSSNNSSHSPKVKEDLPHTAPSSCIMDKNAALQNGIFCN

| Compound | EC50 |
| --- | --- |
| CC(C)Oc1ccc(COc2ccc3c(c2)cc2n3CCC2CC(=O)O)cc1C(F)(F)F (single isomer, unassigned; enantiomer 1) [listing 1 of 2 here] | > 10 µM |

target: T2, Sphingosine 1-phosphate receptor 4 (Homo sapiens, UniProt O95977); test: Agonist activity at human S1P4 receptor by beta-arrestin recruitment assay
T2 sequence (O95977 whole entry): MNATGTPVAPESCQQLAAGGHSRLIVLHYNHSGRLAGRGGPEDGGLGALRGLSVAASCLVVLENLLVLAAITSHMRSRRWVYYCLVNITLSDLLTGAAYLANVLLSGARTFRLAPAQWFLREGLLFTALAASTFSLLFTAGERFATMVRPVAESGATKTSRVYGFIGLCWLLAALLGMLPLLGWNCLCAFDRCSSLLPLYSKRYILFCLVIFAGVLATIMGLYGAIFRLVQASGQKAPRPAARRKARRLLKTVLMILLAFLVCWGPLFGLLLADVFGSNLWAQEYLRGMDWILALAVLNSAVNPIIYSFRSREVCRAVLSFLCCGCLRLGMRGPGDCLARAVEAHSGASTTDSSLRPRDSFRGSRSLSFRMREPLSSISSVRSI

| Compound | EC50 |
| --- | --- |
| CC(C)Oc1ccc(COc2ccc3c(c2)cc2n3CCC2CC(=O)O)cc1C(F)(F)F (single isomer, unassigned; enantiomer 1) [listing 1 of 2 here] | > 10 µM |

target: T3, Sphingosine 1-phosphate receptor 5 (Homo sapiens, UniProt Q9H228); test: Agonist activity at human S1P5 receptor by beta-arrestin recruitment assay
T3 sequence (Q9H228 whole entry): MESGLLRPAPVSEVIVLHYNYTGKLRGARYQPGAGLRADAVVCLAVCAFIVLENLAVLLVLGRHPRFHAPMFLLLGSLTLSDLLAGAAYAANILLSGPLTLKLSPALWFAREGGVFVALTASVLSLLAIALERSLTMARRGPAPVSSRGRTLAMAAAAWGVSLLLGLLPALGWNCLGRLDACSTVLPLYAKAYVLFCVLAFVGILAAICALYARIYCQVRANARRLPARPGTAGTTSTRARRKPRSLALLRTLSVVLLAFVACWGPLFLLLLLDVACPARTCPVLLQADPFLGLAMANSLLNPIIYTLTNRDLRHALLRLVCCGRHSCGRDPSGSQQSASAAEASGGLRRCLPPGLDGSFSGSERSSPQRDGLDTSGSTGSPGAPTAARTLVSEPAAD

| Compound | EC50 |
| --- | --- |
| CC(C)Oc1ccc(COc2ccc3c(c2)cc2n3CCC2CC(=O)O)cc1C(F)(F)F (single isomer, unassigned; enantiomer 1) [listing 1 of 2 here] | > 10 µM |

target: T3, Sphingosine 1-phosphate receptor 5; test: Agonist activity at human S1P5 receptor by beta-arrestin recruitment assay relative to S1P

| Compound | Emax |
| --- | --- |
| CC(C)Oc1ccc(COc2ccc3c(c2)cc2n3CCC2CC(=O)O)cc1C#N (stereo in doubt; 19a) | 54% |

From ChEMBL document CHEMBL3352004, “(7-Benzyloxy-2,3-dihydro-1H-pyrrolo[1,2-a]indol-1-yl)acetic Acids as S1P1 Functional Antagonists” (ACS Med Chem Lett, 2014)
